Assay results taken from PMC3823235 (Biochemistry, 2013).
Like-named read-outs stand apart in the source and are kept apart here.

Assays:
[1] = test system: CCRF-CEM human leukemia cell lines; conditions: read-out: IC50, cell-based growth inhibition; reported as low as; cited from earlier work
CCRF-CEM/FPGS^- = assay: Growth inhibition assay, FPGS-deficient mutant cells; type: cell-based, human; conditions: read-out: CCRF-CEM/FPGS^- IC50, (−) T, (−) H
[2] = target: recombinant human aminoimidazole carboxamide ribonucleotide transformylase (hAICAR Tfase) (Homo sapiens, UniProt P31939); assay: hAICAR Tfase enzyme inhibition assay; type: biochemical
Chain of recombinant human aminoimidazole carboxamide ribonucleotide transformylase (hAICAR Tfase) (P31939 whole entry): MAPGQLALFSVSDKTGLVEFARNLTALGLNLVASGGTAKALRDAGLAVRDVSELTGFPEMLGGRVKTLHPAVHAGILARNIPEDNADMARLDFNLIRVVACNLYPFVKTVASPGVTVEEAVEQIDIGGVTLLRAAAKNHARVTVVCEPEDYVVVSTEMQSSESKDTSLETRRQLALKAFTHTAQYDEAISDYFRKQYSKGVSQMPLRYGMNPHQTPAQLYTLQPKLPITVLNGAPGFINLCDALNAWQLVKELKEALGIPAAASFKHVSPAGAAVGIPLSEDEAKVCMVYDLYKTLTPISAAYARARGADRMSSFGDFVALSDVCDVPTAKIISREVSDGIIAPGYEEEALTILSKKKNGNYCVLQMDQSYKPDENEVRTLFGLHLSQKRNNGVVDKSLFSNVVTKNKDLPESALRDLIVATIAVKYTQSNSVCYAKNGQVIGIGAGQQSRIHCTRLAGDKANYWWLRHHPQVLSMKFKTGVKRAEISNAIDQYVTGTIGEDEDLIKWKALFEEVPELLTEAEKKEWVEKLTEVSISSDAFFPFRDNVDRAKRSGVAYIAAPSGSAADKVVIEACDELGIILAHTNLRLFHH
How it was run: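 Recombinant human enzyme; method otherwise follows earlier work. Reaction kinetics followed for 2 min after initiation. Ki obtained from Dixon plots.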

[3] = test system: CCRF-CEM human leukemia cell lines; assay: Growth inhibition assay, CCRF-CEM; type: cell-based
[4] = alleviated by folic acid co-supplementation; cited from earlier work
CCRF-CEM/MTX = assay: Growth inhibition assay, RFC-deficient mutant cells; type: cell-based, human; conditions: read-out: CCRF-CEM/MTX IC50, (−) T, (−) H
[5] = test system: solid murine and human tumors; conditions: tumors that did not respond to methotrexate; cited from earlier work
GAR Tfase = conditions: read-out: Ki, GAR Tfase; cited from earlier work
[6] = test system: anti-folate resistant human leukemia cell lines; conditions: cited from earlier work
[7] = read-out: Inhibition Ki, hAICAR Tfase, Dixon plots
[8] = read-out: CCRF-CEM IC50, (+) T, (−) H, with thymidine, no hypoxanthine
[9] = read-out: CCRF-CEM IC50, (−) T, (+) H, no thymidine, with hypoxanthine
[10] = read-out: CCRF-CEM IC50, (−) T, (−) H, Table 1, no thymidine, no hypoxanthine
[11] = read-out: CCRF-CEM IC50, (−) T, (−) H, Table 2, parent cell line

Structure (SMILES)	Ki [2, 7] [nM]	IC50 [3, 8] [nM]	IC50 [3, 9] [nM]	IC50 [3, 10] [nM]	IC50 (CCRF-CEM/MTX) [nM]	IC50 (CCRF-CEM/FPGS^-; FPGS-deficient mutant) [nM]	also measured
Nc1nc2c(c(=O)[nH]1)C[C@@H](CCc1ccc(C(=O)N[C@@H](CCC(=O)O)C(=O)O)cc1)CN2 [3 Lometrexol, Lometrexol]							IC50 [1]: 2.9 nM; IC50 (CCRF-CEM/FPGS^-; Homo sapiens, CCRF-CEM): > 10000 nM; Ki [2]: > 100000 nM; IC50 ([3]; Homo sapiens, CCRF-CEM, read-out: CCRF-CEM IC50, (−) T, (+) H): > 10000 nM; Adverse effect in patients [4]: some patients suffered cumulative myelosuppression
CS[C@H](CCCc1c(N)nc(N)[nH]c1=O)c1ccc(C(=O)NC(CCC(=O)O)C(=O)O)cc1 (stereo partly drawn) [10R-8, 10R-methylthio-DDACTHF]	> 100000	80	> 10000	80	70		IC50 ([3]; read-out: IC50, CCRF-CEM growth inhibition): 80 nM
CS[C@@H](CCCc1c(N)nc(N)[nH]c1=O)c1ccc(C(=O)NC(CCC(=O)O)C(=O)O)cc1 (stereo partly drawn) [10S-7, 10S-methylthio-DDACTHF]	> 100000	70	> 10000	50	60	5000	IC50 [3, 11]: 60 nM
Nc1nc(N)c(CCCCc2ccc(C(=O)NC(CCC(=O)O)C(=O)O)cc2)c(=O)[nH]1 (stereo not shown) [DDACTHF]	20000	3600	> 10000	2700	> 100000	> 10000	IC50 [3, 11]: 2700 nM
Nc1nc2c(c(=O)[nH]1)CC(CCc1ccc(C(=O)N[C@@H](CCC(=O)O)C(=O)O)cc1)CN2 (stereo partly shown) [DDATHF, 5,10-dideaza-5,6,7,8-tetrahydrofolic acid]							In vivo antitumor effect [5]: effective in vivo against solid murine and human tumors
Nc1nc2ccc(CC(C=O)c3ccc(C(=O)N[C@@H](CCC(=O)O)C(=O)O)cc3)cc2c(=O)[nH]1 (stereo partly shown) [compound 4, 10-formyl-TDAF]							Ki (GAR Tfase): 260 nM
Nc1nc(N)c(CCCC(C(=O)C(F)(F)F)c2ccc(C(=O)N[C@@H](CCC(=O)O)C(=O)O)cc2)c(=O)[nH]1 (stereo partly shown) [compound 5, 10-CF3CO-DDACTHF]	> 100000	17	> 10000	16		> 10000	Ki (GAR Tfase): 15 nM
COc1cc(NCc2ccc3nc(N)nc(N)c3c2C)cc(OC)c1OC [neutrexin (trimetrexate), trimetrexate]							Sensitivity of resistant cells with 90–99% loss of FPGS activity [6]: marked hypersensitivity
